Screening results as filed in PubChem BioAssay.
Shown are actives, neighbours in structure and some others; about 3.7% of the full set was active somewhere.
KCNQ1 act – potentiates or activates the human KCNQ1 potassium channel | AID 2648 | actives 0.35% (n = 310,000) | CHO-K1 KCNQ1, thallium flux FluxOR fluorescence; stronger effect = higher value | P51787 | B-score at 10 µM;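 active = fluorescence ratio B-score, a plate-corrected score, at least three library SD, with initial intensity B-score within 5 SD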
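Medium – assay buffer, equal DMSO in all wells · Material – CHO-K1 cell line with stable KCNQ1 potassium channel expression · Signal – kinetic FluxOR thallium fluorescence, 10-s 1-Hz baseline, 110-s post-stimulus read · Compound – single concentration per compound, DMSO matched to controls · Schedule – 37 °C overnight plating, 90-min dark dye load, 20-min compound pretreatment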
hERG rescue – shields human hERG channel from block by proarrhythmic agents. actives 0.51% (n = 310,000). AID 1511. CHO-hERG, FluxOR thallium flux, dofetilide IC70 present. activation (rescue from dofetilide block), less the hit threshold, % at 10 µM;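 active = activation above the mean of controls blocked by dofetilide plus 5 SD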;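 also: thallium influx through hERG after potassium depolarization seen as dye fluorescence rise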
KCNK9 inh – blocks the human KCNK9 two-pore domain potassium channel; Q9NPC2; HEK293 KCNK9, FluxOR thallium flux fluorescence; stronger effect = lower value; B-score at 10 µM; actives 1.2% (n = 310,000);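 active = ratio B-score over 3 SD below the library mean, with starting fluorescence within 5 SD of its mean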;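 also: negative B-score means less thallium flux so channel inhibition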
KCNQ1 block – inhibitors of human KCNQ1 potassium channel | actives 1.3% (n = 310,000) | CHO-K1 KCNQ1, FluxOR thallium flux fluorescence; stronger effect = higher value | B-score at 10 µM;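 active = compounds whose thallium flux B-score, printed positive for inhibition, exceeds three library SD while starting fluorescence stays within three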;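 also: channel opened by potassium depolarization with thallium stimulus after 20 min compound exposure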
Kir21 block – inhibitors of mouse Kir2.1 inward-rectifier potassium channel. P35561. HEK293-Kir2.1, FluxOR thallium flux fluorescence; stronger effect = lower value. B-score at 10 µM. actives 0.85% (n = 310,000);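 active = fluorescence ratio B-score at or below minus 3 SD of library scores, with starting-brightness B-score within 2 SD, cut at about -4.2 in these data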;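 also: channel flux triggered by added potassium and thallium sulfate stimulus; B-score of peak minus minimum fluorescence over baseline after thallium stimulus; more negative B-score means stronger Kir2.1 block with less thallium influx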
KCNK3 block – human KCNK3 channel inhibition, primary screen; CHO-KCNK3 thallium flux, FluxOR fluorescence; stronger effect = lower value; actives 0.84% (n = 340,000); B-score at 10 µM;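 active = B-score under library mean minus 4 SD, starting fluorescence ratio at most library mean plus 5 SD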;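 also: more negative B-score means stronger inhibition of thallium flux through KCNK3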
Target sequence (O14649 whole entry, looked up): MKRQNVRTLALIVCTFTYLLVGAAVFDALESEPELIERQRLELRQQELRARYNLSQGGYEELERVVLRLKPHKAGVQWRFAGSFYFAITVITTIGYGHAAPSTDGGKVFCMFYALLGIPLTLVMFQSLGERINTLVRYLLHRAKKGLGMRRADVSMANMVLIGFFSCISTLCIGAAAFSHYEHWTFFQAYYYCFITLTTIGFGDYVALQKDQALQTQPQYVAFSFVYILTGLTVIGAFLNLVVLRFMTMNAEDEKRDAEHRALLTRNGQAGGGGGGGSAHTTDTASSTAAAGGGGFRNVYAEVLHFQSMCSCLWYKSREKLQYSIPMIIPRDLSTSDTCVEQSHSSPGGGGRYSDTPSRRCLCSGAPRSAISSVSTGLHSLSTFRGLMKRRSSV
KCNK9 inh conf – confirmation of human KCNK9 potassium channel inhibitors; shares compounds with KCNK9 inh; actives 43% (n = 4,900); AID 492992; inhibition, % at 10 µM; HEK293 KCNK9 cells, FluxOR thallium flux fluorescence;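 active = thallium signal inhibited by more than 5 SD of the compound-free buffer control wells, on both duplicate plates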;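 also: 0% = assay buffer control wells without compound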
Kir21 sel – tests whether KCNK9 modulators also affect mouse Kir2.1; actives 4% (n = 4,900); inhibition, % at 10 µM; Kir2.1 cells, FluxOR thallium flux fluorescence; shares compounds with KCNK9 inh; AID 492993;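 active = thallium signal drop more than 5 SD beyond the mean of the no-compound control wells, seen in both duplicate plates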;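 also: signal is fluorescence rise after thallium addition divided by baseline fluorescence; plate controls were assay buffer only for no effect and full block by chlorpromazine control for full effect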
KCNK9 uninduced – second counter-screen for KCNK9 modulators: effect in non-induced cells; shares compounds with KCNK9 inh; non-induced KCNK9-HEK293, FluxOR thallium flux; inhibition, % at 10 µM; actives 40% (n = 4,900); AID 492997;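 active = thallium signal drop beyond 5 SD of the untreated control mean, on both duplicate plates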;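 also: plate controls were buffer only IC0 wells for no effect and SID17386958 at its maximal inhibitory level for full effect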
* = called active by the depositor; i = inactive; . = no result given.

SMILES | KCNQ1 act | hERG rescue | KCNK9 inh | KCNQ1 block | Kir21 block | KCNK3 block | KCNK9 inh conf | Kir21 sel | KCNK9 uninduced
CCN(CC)S(=O)(=O)c1ccc(OCCNS(C)(=O)=O)cc1 | i | -7.3 | i | i | 0.01 | i | . | . | .
CN(C)CCCN(C(=O)c1ccc(S(=O)(=O)N2CCOCC2)cc1)c1nc2ccc(F)cc2s1 | i | -8.4 | i | i | -0.58 | i | . | . | .
CCC1(C)NC(=O)N(CC(=O)Nc2cc(C)on2)C1=O (centres undefined) | . | . | . | . | . | i | . | . | .
O=C(CCN1C(=O)/C(=C/c2ccccc2Cl)SC1=S)Nc1ccccc1C(=O)O | i | -25.9 | i | i | -2.99 | i | i | i | i
CC(C)CS(=O)(=O)C1=NN2C(=N)/C(=C\c3ccc(OC(=O)c4ccco4)cc3)C(=O)N=C2S1 | i | -30.4 | i | i | -3.01 | i | i | i | i
O=C(Nc1ccc(N2CCOCC2)cc1N1CCOCC1)c1ccccc1 | . | . | . | . | . | i | . | . | .
O=C(/C=C/c1ccc(F)cc1)Nc1cccc(S(=O)(=O)N2CCOCC2)c1 | . | . | . | . | . | i | . | . | .
Cc1cccc(NC(=O)C2(c3ccc([N+](=O)[O-])cc3)CCCC2)c1 | i | -8.4 | i | 6* | -2.6 | i | i | i | i
O=C(NCc1ccc(-c2nc3ccccc3s2)cc1)c1ccco1 | i | -7.3 | i | i | 0.5 | i | . | . | .
COc1ccc(NC(=O)c2ccco2)c(OC)c1 | i | -6.6 | i | i | -1.25 | i | . | . | .
CCOC(=O)C1CCN(CCCSc2ccc(C)cc2)CC1 | i | -6.2 | i | i | 1.03 | i | i | i | i
CN(Cc1ccccc1)c1nc(N)c([N+](=O)[O-])c(NCc2ccccc2)n1 | i | -10.8 | -10.2* | i | -4.55* | i | 57.0%* | i | 57.0%*
C1CCc2c(c(N3CCOCC3)nc3sc4c(N5CCOCC5)nnnc4c23)C1 | . | . | . | . | . | i | . | . | .
O=C(NCCNc1ccc([N+](=O)[O-])cc1C(F)(F)F)c1ccccc1 | i | -8.0 | i | i | -0.98 | i | i | i | i
Cc1[nH]c(C)c(S(=O)(=O)N2CCCCC2C)c1C(=O)N1CCCC1 (centres undefined) | i | -7.0 | i | i | 0.75 | i | . | . | .
Cc1cc(C)n(CC(O)COc2ccc(Cl)cc2Cl)n1 (centres undefined) | i | -1.4 | i | i | 0.71 | i | . | . | .
Cc1cc(C)nc(N/N=C/c2ccccc2OCc2ccc([N+](=O)[O-])cc2)n1 | i | -8.2 | -14.9* | i | 0.17 | i | 51.0%* | i | 28.5%*
Cc1ccc(N=Cc2cc(Cc3ccccc3Cl)cc([N+](=O)[O-])c2O)c(O)c1 | i | -10.7 | -8.84* | i | 1.9 | i | i | i | 65.0%*
CS(=O)(=O)Cc1ccc(C(=O)N2CCCC2c2cccs2)cc1 (centres undefined) | i | -14.0 | i | i | -0.67 | i | . | . | .
CC(=O)N1c2ccc(S(=O)(=O)N3CCCC(C(=O)Nc4ccc(F)cc4)C3)cc2CC1C (centres undefined) | i | -9.3 | i | i | -0.02 | i | . | . | .
